Measurements: the EternaBench riboswitch data

System: MS2 coat protein
Assay: apparent Kd, MS2 coat protein; higher = weaker binding; RNA-MaP array; FMN 200 µM where present
Summary of the method: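 The apparent Kd is the median of filtered binding-curve fits, one per cluster, to green signal normalised to red-channel RNA signal and control-cluster median Fmax. The clusters were on Illumina sequencing chips, and stalled E. coli RNA polymerase had transcribed the designs on them. Titration used SNAP-549-labelled MS2 coat protein from 0.7 or 1.5 nM, doubling to 3 µM, without and then with constant ligand, in 100 mM Tris-HCl pH 7.5, 80 mM KCl, 4 mM MgCl2, BSA, DTT, yeast tRNA and Tween-20.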

[1] = designed as: OFF switch for flavin mononucleotide, no ligand
[2] = ligand present: flavin mononucleotide, designed as: OFF switch for flavin mononucleotide
[3] = designed as: ON switch for flavin mononucleotide, no ligand
[4] = ligand present: flavin mononucleotide, designed as: ON switch for flavin mononucleotide

In the case of “CUUUUGUGAGGAUAUUAGUAGUAAAUAAAUAAAUUUACUACUGAGAAGGCACAUGAGGAUCACCCAUGUUCCUC”, the “apparent Kd” value [1] is reported as 36.7 nM and the “apparent Kd” value [2] is reported as 328 nM.
In the case of “AAAUUUAACGAAGGAUAUACUAACAUGAGGAUCACCCAUGUGUGUUUCGUGUUGCUGAAAUUCGGGUAGAAGGUCGUAUACAUA”, the “apparent Kd” value [1] is reported as 41 nM and the “apparent Kd” value [2] is reported as 28.7 nM.
In the case of “GUCCGCUCGUGAGGAUAUACAACACUGCUUCGGCAGUGUAUUAAGAUCACAUGAGGAUCACCCAUGUAGAAGGCACGAGCUGAU”, the “apparent Kd” value [1] is reported as 13.7 nM and the “apparent Kd” value [2] is reported as 289 nM.
For “GAAAUGAUGAUAGGAUAUCCACAGACAUGAGGAUCACCCAUGUUUAUGGGACGAAUCCUUGUGCAGGAGAAGGAUCGUCACUAU”, the “apparent Kd” value [1] was 64.7 nM and the “apparent Kd” value [2] was 39.5 nM.
In the case of “UUUUAACAUGAGGAUCACCCAUGUGAGGAUAUCGAAAUUUAUAUUUAUAUUAAUUUUUCGAGAAGGCACAUUUU”, the “apparent Kd” value [1] is reported as 169 nM and the “apparent Kd” value [2] is reported as 157 nM.
In the case of “AAAAGCAACACAGGAUAUAUCACGGGUGAUUUGAUAGAAGGGUGAGCGAAAGAGAGCAACAUGAGGAUCACCCAUGUAUGUUUG”, the “apparent Kd” value [3] is reported as 304 nM and the “apparent Kd” value [4] is reported as 184 nM.
“AGAAAUAAAAAUGAGGAUAUGCAAAAGAAAACAUGAGGAUCACCCAUGUAAAAGAAAAUAAAUGGGCAGAAGGCAUGAAAUAAAGA” was tested, and the “apparent Kd” value [3] was 136 nM and the “apparent Kd” value [4] was 44.9 nM.
“AAGAAUCAAGGAUAUGCAUGAUACGACAUGAGGAUCACCCAUGUCCUCAUGCGUAUCCUUGCAGAAGGUGAGUAUA” was tested, and the “apparent Kd” value [1] was 13.8 nM and the “apparent Kd” value [2] was 17.1 nM.
In the case of “AAAAGACAUGAGGAUCACCCAUGUCAGGAUAUCUAUAUUCAAGGGUCGGAGGGAAUACAGAGAAGGGAUGAGGG”, the “apparent Kd” value [1] is reported as 21.8 nM and the “apparent Kd” value [2] is reported as 24.8 nM.
“AUGAGGUCAGGAUAUGCAUGGCGGGACUUGCGUCGUGGCGUGGAGAAGGGACAUGAGGAUCACCCAUGUGGAGU” was tested, and the “apparent Kd” value [1] was 91.4 nM and the “apparent Kd” value [2] was 50.5 nM.
“UGGAUCAAUACAGGAUAUGGUGACGCACAUGAGGAUCACCCAUGUCCGCAGCGUGCUAAGCACGCCCAGAAGGGUAUUGAUUCG” was tested, and the “apparent Kd” value [3] was 722 nM and the “apparent Kd” value [4] was 69.4 nM.
In the case of “AGUUAGAUAGCGAUAUGAUCGAGAGAUCAUGUCGCUAAAUUUAGAAGGACAUGAGGAUCACCCAUGUAGGAUAUGGGUAUAGAA”, the “apparent Kd” value [3] is reported as 367 nM and the “apparent Kd” value [4] is reported as 128 nM.
In the case of “GGUUGUCAUAGUCAUCCUUUCCGUACAUGAGGAUCACCCAUGUAGGAUAUGCUACUCACGGUGUGGCAGAAGGGCGUGUGUCUU”, the “apparent Kd” value [1] is reported as 17.9 nM and the “apparent Kd” value [2] is reported as 19.9 nM.
In the case of “UUAAAUCAUGUAGGAUAUGCAUGGCGAAGCUACGCAGAAGGACAUGAGGAUCACCCAUGUUAUAGCUACCGAUUAAGGUGGCAA”, the “apparent Kd” value [1] is reported as 92.9 nM and the “apparent Kd” value [2] is reported as 246 nM.
“AUCUCAGGACGAGGAUAUCAAUACAUGAGGAUCACCCAUGUAUGAUUACUGUGAUCCUCUAAGGCUGAGAAGGCGUCCCAAUUA” was tested, and the “apparent Kd” value [1] was 20.4 nM and the “apparent Kd” value [2] was 8.37 nM.
“GUGCCUUGGGAGAAGGCCGAUAGCAAAGCUAUCGGAGGAUAUUCAUACCGGAAACGGACAUGAGGAUCACCCAUGUGGCACAAA” was tested, and the “apparent Kd” value [3] was 1280 nM and the “apparent Kd” value [4] was 51.7 nM.
“CAGUGCAAUGUAGGAUAUGCUCAGGAAUACUGAGCAGAAGGACAUGAGGAUCACCCAUGUCAAAUGAAAGAUAAUAAAGCACUG” was tested, and the “apparent Kd” value [1] was 14.6 nM and the “apparent Kd” value [2] was 18.9 nM.
In the case of “GUCAUACAUGAGGAUCACCCAUGUAAGGAUAUGCUAGCGGUCGGCUGACUGACUGCUAGCAGAAGGUACAUGAU”, the “apparent Kd” value [1] is reported as 64.1 nM and the “apparent Kd” value [2] is reported as 90 nM.
For “GGUAUCGGAGGAGGAUAUGAGCGUAUCGCUGCCUCAGAAGGCCUACUGAUACAUGAGGAUCACCCAUGUUGCGGUAAUCCUACU”, the “apparent Kd” value [1] was 283 nM and the “apparent Kd” value [2] was 23.5 nM.
“UUUUAACAUGAGGAUCACCCAUGUGAGGAUAUCGAAAUUUAUAUUUAUAUUUAUAUUACGAGAAGGCACAUUUU” was tested, and the “apparent Kd” value [1] was 84.9 nM and the “apparent Kd” value [2] was 102 nM.
With “GCAUGCAUAGCGAUAUGAUCGAGAGAUCAUGUCGCUAAAUUUAGAAGGACAUGAGGAUCACCCAUGUAGGAUAUGGGAGCAUGG” the “apparent Kd” value [3] was 76 nM and the “apparent Kd” value [4] was 12.7 nM.
With “CCAUAAAAGAUCCAAAAUUACAACAUGAGGAUCACCCAUGUGCAGGAUAUCGUGAAAGUAAAAUACGAGAAGGGCAAACACUGC” the “apparent Kd” value [1] was 365 nM and the “apparent Kd” value [2] was 442 nM.
For “CCCGGUCUGGAGGAUAUUAUAGAGCGUGCUUAAUAAGAAGGUCAGACAUGAGGAUCACCCAUGUUCUUACCCGG”, the “apparent Kd” value [1] was 23.3 nM and the “apparent Kd” value [2] was 53.8 nM.
“GUAAACGAUGAGGAUAUAUGAUAUCAAAGCAUCAUAGAAGGCAUCACAUGAGGAUCACCCAUGUGAUCUUCUUU” was tested, and the “apparent Kd” value [1] was 17.5 nM and the “apparent Kd” value [2] was 78.5 nM.
In the case of “CAAGGGCAUGAGAAGGCAUAAUAUAUAAUACCACAUGUUUACAUGAGGAUCACCCAUGUUACCUAUGAGGAUAUCAUGCCUACA”, the “apparent Kd” value [1] is reported as 14.4 nM and the “apparent Kd” value [2] is reported as 12.9 nM.
For “CAGUACUGAGGAUAUACAUGAGGAUCACCCAUGUGUUCCUUGUAGGAUAUCCGCAAAAGUAGAAGCCAGAAGGAGAUGUGCCUA”, the “apparent Kd” value [1] was 200 nM and the “apparent Kd” value [2] was 119 nM.
With “GGUCCAUUAUGAGGAUAUGGCACCUUAUUGGUGCCAGAAGGCAUGUCUUCACAUGAGGAUCACCCAUGUUAAAUAAAUUGGACC” the “apparent Kd” value [3] was 16.3 nM and the “apparent Kd” value [4] was 17.7 nM.
In the case of “UAAUUAAGUGUGAGGAUAUGCUGGUCCUUGGAUCAGCAGAAGGCACAUGAGGAUCACCCAUGUAAUAUAUUUAU”, the “apparent Kd” value [1] is reported as 97.4 nM and the “apparent Kd” value [2] is reported as 493 nM.
In the case of “AUAUACUUCCAGAAGGCACAUGAGGAUCACCCAUGUACGUCUGACAUCGUGUGAGGAUAUGGAGCACGAACGCUAAAGCGGGCA”, the “apparent Kd” value [1] is reported as 7.92 nM and the “apparent Kd” value [2] is reported as 21.3 nM.
In the case of “GUCACUAGAGGAUAUACAAUGGUAUAUGAUCCUAGAGACAUACAUGAGGAUCACCCAUGUAGAAGGCUAGUAAU”, the “apparent Kd” value [1] is reported as 81.7 nM and the “apparent Kd” value [2] is reported as 46.6 nM.
In the case of “GUAGAGUAAGGAUAUCGUGAAUAGGAUAGAAUGGUUAGAAACGAGAAGGUACAUGAGGAUCACCCAUGUAAUGU”, the “apparent Kd” value [1] is reported as 20.7 nM and the “apparent Kd” value [2] is reported as 21.3 nM.
With “AGAUUUGUACAUGAGGAUCACCCAUGUUAAUAGGUGUUUGUCAGAAGGCAUUAAUAGAGAUUUAAUGAGGAUAUGAUGUUACAA” the “apparent Kd” value [3] was 49.3 nM and the “apparent Kd” value [4] was 35.2 nM.
With “UUACUACAUGAGGAUCACCCAUGUCAGGAUAUUGUCUAUACCGUGGAAGCUGUGUCGAUAAGAAGGGACUGUAU” the “apparent Kd” value [1] was 20.5 nM and the “apparent Kd” value [2] was 34.8 nM.
For “GCCGAUUAAGUGAGGAUAUACCUAUGGAUACAUAGGUAGAAGGUACAUGAGGAUCACCCAUGUUCCUUAACGGC”, the “apparent Kd” value [1] was 11.4 nM and the “apparent Kd” value [2] was 13.2 nM.
For “UGAUAGCACAGAGGAUAUGCGUAGUGUUAUCUCUACAUGAGGAUCACCCAUGUAGAAGGCUGUGCUAUCUAAGUCGGAAACGAC”, the “apparent Kd” value [1] was 5.95 nM and the “apparent Kd” value [2] was 9.9 nM.
For “AUACUAAAUGAAGGAUAUCUAAGCAUAAACCUGAGAGAAGGUCAUUUUUACAUGAGGAUCACCCAUGUUGUGAUUAAUGGGUUA”, the “apparent Kd” value [1] was 71.8 nM and the “apparent Kd” value [2] was 144 nM.
For “UUACUGUUAUAGAAGGGUAUUUGGGAAUUACAUGAGGAUCACCCAUGUUUUAUAGGAUAUGUAUAUAGUAUUUAAUCAAGUUUA”, the “apparent Kd” value [1] was 17.8 nM and the “apparent Kd” value [2] was 15.7 nM.
“GGAUGAGCAAUAGGAUAUGCUGGUAUUGAAUGGGUAGAAGGAUUUCUAGUGGUAAAGACAUGAGGAUCACCCAUGUAGCGGCCC” was tested, and the “apparent Kd” value [3] was 328 nM and the “apparent Kd” value [4] was 265 nM.
“ACAUGACAUGAGGAUCACCCAUGUCGAUAAAAGCAAGGAUAUGGGCCCGAGUCGUUCGGACCAGAAGGUGCGUCUC” was tested, and the “apparent Kd” value [3] was 23.6 nM and the “apparent Kd” value [4] was 18 nM.
With “AAACAACAUGAGGAUCACCCAUGUAAGGAUAUGCGAGUUGGGUCAACGAAGGUUGAAGGCAGAAGGUAUAGGGU” the “apparent Kd” value [1] was 58.5 nM and the “apparent Kd” value [2] was 50.4 nM.
“AUAAGCUCGUCAGGAUAUGCGACACUGUGUCAGCAGUGUGGUAUGAUCACAUGAGGAUCACCCAUGUAGAAGGGACGAGCUUAU” was tested, and the “apparent Kd” value [1] was 6.34 nM and the “apparent Kd” value [2] was 14.3 nM.
In the case of “GGUACUCAAAGAGUACGGAGUCGAACAUGAGGAUCACCCAUGUAGGAUAUGCUAUUCUUGAAGUUGCAGAAGGACAUGUGCAGC”, the “apparent Kd” value [1] is reported as 10.9 nM and the “apparent Kd” value [2] is reported as 11.1 nM.
With “ACAUGAGGAUCACCCAUGUAGAAGGAGAGGGCAGAAUUUACGCAGGAUAUGCAUUUUUGGGAAAAGUAGAAGGGUGAGGGCGGA” the “apparent Kd” value [3] was 36.4 nM and the “apparent Kd” value [4] was 25.2 nM.
“GUUUACGUAGAAGGAUAUACAUUUGACAUCCUGAUGCACGCAAUACUCACAUGAGGAUCACCCAUGUAGAAGGUCUGCGAAAGA” was tested, and the “apparent Kd” value [1] was 15.5 nM and the “apparent Kd” value [2] was 24.8 nM.
In the case of “UUUAGUUCAGGAUAUGUAGAUUUUAACAUGAGGAUCACCCAUGUAAAUCCUGAUCCUGCUACAGAAGGGAACAUUU”, the “apparent Kd” value [1] is reported as 17 nM and the “apparent Kd” value [2] is reported as 20.7 nM.
For “AUUCAGCGAGGAUAUACAGGUUCUGGGUGAGGCUCGGCGAGACAUGAGGAUCACCCAUGUAGAAGGUGCUAGCC”, the “apparent Kd” value [1] was 341 nM and the “apparent Kd” value [2] was 284 nM.
“UUACUAUUACAGAAGGUUAAAUAAUAUAUAAAUGAAGGAUAUGUGACAUGAGGAUCACCCAUGUUUCACCCACAUGAGGAUCAU” was tested, and the “apparent Kd” value [1] was 8.62 nM and the “apparent Kd” value [2] was 7.41 nM.
“AGAAUAAACCAGAAGGCCGAGAUACAUGAGGAUCACCCAUGUAUACUUUGGAGGAUAUGGAUGAUUCAAGUGCGUUUCGUAGCA” was tested, and the “apparent Kd” value [3] was 3.98 nM and the “apparent Kd” value [4] was 3.36 nM.
